Source: ChEMBL document CHEMBL1138050, “Furan-2-ylmethylene thiazolidinediones as novel, potent, and selective inhibitors of phosphoinositide 3-kinase gamma” (J Med Chem, 2006)
Active and inactive are the calls of the source. No cut-off for these calls is given here.

Tests used:
[1] = target: Phosphatidylinositol 4,5-bisphosphate 3-kinase catalytic subunit alpha isoform (Homo sapiens, UniProt P42336); test: Inhibition of human PI3Kalpha
[2] = target: T1, Phosphatidylinositol 4,5-bisphosphate 3-kinase catalytic subunit gamma isoform (Homo sapiens, UniProt P48736); test: Inhibition of human PI3Kgamma
Target sequence in this assay (P48736 whole entry, canonical isoform): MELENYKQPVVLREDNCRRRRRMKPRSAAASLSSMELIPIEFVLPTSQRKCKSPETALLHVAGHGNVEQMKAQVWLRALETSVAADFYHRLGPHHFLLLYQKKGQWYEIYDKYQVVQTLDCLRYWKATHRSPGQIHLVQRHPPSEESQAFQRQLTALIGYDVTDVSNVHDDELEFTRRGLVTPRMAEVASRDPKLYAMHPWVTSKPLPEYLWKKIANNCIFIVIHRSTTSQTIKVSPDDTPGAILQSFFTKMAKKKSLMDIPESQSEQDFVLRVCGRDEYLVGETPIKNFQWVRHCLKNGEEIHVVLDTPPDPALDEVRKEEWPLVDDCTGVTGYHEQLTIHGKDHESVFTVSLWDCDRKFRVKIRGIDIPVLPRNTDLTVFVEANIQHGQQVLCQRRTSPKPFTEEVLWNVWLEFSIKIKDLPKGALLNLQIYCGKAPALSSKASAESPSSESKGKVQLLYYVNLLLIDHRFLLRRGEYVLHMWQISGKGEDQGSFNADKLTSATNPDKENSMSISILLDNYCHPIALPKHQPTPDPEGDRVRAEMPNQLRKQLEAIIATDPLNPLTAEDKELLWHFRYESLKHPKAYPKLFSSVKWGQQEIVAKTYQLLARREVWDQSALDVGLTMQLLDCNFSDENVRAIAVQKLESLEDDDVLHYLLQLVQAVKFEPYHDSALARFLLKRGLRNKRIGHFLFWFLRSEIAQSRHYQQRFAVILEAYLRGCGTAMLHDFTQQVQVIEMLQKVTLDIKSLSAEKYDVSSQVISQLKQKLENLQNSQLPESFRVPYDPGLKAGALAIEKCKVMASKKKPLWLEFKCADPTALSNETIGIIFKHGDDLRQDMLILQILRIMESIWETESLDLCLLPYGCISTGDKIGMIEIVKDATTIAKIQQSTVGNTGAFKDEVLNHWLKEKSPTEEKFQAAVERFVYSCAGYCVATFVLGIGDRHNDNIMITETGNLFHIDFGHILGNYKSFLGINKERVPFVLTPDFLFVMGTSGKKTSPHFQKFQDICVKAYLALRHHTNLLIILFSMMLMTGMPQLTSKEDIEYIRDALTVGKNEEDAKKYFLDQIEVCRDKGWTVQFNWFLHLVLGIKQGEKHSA

[3] = target: T1, Phosphatidylinositol 4,5-bisphosphate 3-kinase catalytic subunit gamma isoform; test: Inhibition of human PI3Kgamma at 1 uM
Method in brief: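 Primary screen of PI3Kγ lipid kinase (SPA, ATP/[γ33P]ATP with PtdIns substrate); percent inhibition at 1 µM compound.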
Target sequence in this assay (P48736 whole entry, looked up, canonical isoform): as the sequence (P48736 whole entry, canonical isoform) above

[4] = Dissociation constant, pKa of the compound; format: physicochemical
Method in brief: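 UV-metric titration under argon at 25 ± 0.5 °C. 10 mM DMSO stock diluted into 0.15 M KCl containing 60, 50, 40 or 30 wt% MeOH, with 0.25 mM KH2PO4. Brought to pH 11.0 with 0.5 M KOH, then titrated with 0.5 M HCl to pH 4, at most 0.15 pH unit per step. UV 200-500 nm recorded after each addition; Yasuda-Shedlovsky extrapolation to zero cosolvent.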

RAW264.7 = test: Inhibition of C5a-mediated PKB/Akt phosphorylation in mouse Raw264 macrophage; format: functional, cell-based
Method in brief: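 Raw-264 murine macrophages starved 3 h in serum-free medium, pretreated 30 min with inhibitor or DMSO, then stimulated 5 min with 50 nM C5a. Phospho-Ser-473 Akt measured by ELISA. Concentration-response; IC50. Mean ± standard deviation of four independent experiments done in triplicate.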

[5] = target: T2, Phosphatidylinositol 4,5-bisphosphate 3-kinase catalytic subunit delta isoform (Homo sapiens, UniProt O00329); test: Inhibition of human PI3Kdelta
T2 sequence (O00329 whole entry): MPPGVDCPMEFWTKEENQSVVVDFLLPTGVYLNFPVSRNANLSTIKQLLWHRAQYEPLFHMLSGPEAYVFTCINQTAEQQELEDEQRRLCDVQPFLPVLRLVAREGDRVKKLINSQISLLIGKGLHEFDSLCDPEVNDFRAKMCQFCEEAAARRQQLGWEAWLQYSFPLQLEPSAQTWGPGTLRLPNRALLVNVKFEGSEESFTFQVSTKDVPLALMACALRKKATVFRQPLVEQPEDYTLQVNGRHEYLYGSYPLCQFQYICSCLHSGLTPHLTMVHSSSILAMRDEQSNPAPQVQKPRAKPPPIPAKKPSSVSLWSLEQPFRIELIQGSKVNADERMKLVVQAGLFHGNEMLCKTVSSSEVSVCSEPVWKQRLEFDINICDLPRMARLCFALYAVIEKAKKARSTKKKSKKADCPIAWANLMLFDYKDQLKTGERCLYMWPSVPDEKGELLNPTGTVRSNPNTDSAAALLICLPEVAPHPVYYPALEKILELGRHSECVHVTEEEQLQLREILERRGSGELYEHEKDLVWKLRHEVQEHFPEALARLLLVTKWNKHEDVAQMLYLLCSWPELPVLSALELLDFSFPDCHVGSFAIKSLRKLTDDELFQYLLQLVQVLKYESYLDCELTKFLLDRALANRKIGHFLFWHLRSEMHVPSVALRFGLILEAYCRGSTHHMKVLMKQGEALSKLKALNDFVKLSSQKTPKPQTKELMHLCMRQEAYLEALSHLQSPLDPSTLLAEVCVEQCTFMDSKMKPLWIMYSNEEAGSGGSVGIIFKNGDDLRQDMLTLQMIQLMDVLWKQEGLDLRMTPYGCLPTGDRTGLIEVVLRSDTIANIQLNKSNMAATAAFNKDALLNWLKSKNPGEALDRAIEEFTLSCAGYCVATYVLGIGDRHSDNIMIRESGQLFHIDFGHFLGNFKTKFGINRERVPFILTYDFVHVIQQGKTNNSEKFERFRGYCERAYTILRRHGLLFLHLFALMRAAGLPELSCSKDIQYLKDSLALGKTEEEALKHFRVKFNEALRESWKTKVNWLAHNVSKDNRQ

[6] = target: Phosphatidylinositol 4,5-bisphosphate 3-kinase catalytic subunit beta isoform (Homo sapiens, UniProt P42338); test: Inhibition of human PI3Kbeta
THP-1 [7] = test: Inhibition of CSF-1-induced PKB/Akt phosphorylation in THP1 cells; settings: Homo sapiens
THP-1 [8] = test: Inhibition of MCP1-induced PKB/Akt phosphorylation in THP1 cells; format: functional, cell-based; settings: Homo sapiens
Method in brief: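 THP-1 monocytes starved 3 h in serum-free medium and pretreated with inhibitor or DMSO (15 min in methods; 20 min in figure legend). Stimulated with 100 nM MCP-1/CCL2 for 30 s, or with 50 ng/mL CSF-1 for 5 min. Phospho-Ser-473 and total Akt detected by Western blot and quantified.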

THP-1 [9] = test: Inhibition of MCP1-induced chemotaxis of THP1 cells; format: functional, cell-based; settings: Homo sapiens
Mast cell = test: Inhibition of SCF-induced PKB/Akt phosphorylation in mouse mast cells at 20 uM; format: functional, cell-based
Method in brief: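 Bone marrow mast cells from 4- to 8-week-old wild-type mice, derived ≥4 weeks in 20 ng/mL SCF plus 20 ng/mL IL-3 and confirmed c-kit+ by FACS. Cells at 2.5 × 10^6/mL starved 24 h without SCF/IL-3, preincubated 20 min with compound or 1% DMSO, stimulated 15 min at 37 °C with 20 ng/mL SCF. Fixed in 1.5% paraformaldehyde, permeabilized with 0.2% Triton X-100, phospho-Ser-473 Akt read by FACS.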

Chain of Phosphatidylinositol 4,5-bisphosphate 3-kinase catalytic subunit alpha isoform (P42336 whole entry, canonical isoform): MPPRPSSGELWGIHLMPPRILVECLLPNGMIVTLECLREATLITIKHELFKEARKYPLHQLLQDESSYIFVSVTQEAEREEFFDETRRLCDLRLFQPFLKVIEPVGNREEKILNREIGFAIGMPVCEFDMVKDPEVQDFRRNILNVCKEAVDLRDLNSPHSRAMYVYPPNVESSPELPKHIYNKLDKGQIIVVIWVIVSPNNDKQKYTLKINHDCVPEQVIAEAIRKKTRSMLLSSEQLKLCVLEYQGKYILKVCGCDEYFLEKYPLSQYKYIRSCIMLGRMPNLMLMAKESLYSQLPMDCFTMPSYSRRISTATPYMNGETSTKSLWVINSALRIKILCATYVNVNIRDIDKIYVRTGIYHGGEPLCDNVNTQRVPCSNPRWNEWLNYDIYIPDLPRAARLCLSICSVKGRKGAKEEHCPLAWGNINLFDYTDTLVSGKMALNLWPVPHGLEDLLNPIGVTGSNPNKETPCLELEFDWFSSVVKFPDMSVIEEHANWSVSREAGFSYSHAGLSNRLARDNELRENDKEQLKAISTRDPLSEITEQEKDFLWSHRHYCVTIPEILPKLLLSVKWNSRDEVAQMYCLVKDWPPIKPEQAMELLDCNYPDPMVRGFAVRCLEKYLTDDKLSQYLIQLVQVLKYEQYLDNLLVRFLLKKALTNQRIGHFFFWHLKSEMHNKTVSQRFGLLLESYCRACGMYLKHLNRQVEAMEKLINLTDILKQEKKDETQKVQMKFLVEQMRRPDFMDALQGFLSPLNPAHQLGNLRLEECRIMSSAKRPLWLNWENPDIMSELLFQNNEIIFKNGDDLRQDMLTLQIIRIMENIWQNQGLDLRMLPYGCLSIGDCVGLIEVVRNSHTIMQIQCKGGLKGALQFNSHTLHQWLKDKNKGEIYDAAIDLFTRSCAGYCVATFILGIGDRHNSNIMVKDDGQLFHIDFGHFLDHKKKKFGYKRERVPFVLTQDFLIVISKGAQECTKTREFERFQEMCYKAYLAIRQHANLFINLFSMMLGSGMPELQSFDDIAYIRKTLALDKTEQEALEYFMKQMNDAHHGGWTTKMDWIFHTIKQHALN
Chain of Phosphatidylinositol 4,5-bisphosphate 3-kinase catalytic subunit beta isoform (P42338 whole entry, canonical isoform): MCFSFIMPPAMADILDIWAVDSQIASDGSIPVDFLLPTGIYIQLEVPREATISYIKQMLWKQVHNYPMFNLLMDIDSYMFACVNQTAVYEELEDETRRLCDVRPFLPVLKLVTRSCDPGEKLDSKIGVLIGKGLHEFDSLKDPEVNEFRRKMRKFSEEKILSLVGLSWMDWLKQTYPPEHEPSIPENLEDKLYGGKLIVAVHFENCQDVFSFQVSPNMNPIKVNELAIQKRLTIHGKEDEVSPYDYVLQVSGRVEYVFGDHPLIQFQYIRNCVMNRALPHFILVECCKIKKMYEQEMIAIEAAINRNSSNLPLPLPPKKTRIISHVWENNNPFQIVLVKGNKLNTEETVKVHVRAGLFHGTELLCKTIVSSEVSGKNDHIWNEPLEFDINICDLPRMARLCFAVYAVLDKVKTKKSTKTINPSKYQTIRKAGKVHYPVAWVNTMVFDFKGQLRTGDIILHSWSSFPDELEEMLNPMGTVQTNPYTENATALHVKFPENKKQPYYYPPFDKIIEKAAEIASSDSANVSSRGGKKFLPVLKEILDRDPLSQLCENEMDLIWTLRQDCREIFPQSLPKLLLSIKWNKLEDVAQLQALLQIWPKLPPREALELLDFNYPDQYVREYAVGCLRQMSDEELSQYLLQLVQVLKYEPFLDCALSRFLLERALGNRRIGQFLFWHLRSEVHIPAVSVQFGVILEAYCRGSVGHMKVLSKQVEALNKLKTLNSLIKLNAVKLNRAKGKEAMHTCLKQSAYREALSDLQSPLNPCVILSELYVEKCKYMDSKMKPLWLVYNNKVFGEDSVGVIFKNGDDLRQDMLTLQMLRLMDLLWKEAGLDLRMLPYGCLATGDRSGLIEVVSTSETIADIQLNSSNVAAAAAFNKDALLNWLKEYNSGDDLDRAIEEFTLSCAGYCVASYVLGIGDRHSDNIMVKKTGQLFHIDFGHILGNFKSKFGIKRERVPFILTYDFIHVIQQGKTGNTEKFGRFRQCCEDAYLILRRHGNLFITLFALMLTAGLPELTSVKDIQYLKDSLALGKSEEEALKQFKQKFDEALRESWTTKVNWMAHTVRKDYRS

IC50 [1] [nM]	IC50 [2] [nM]	SMILES	other results
–	20000	O=C1NC(=O)/C(=C/c2ccc(-c3ccccc3)o2)S1	–
–	4300	O=C1NC(=O)/C(=C/c2ccc(-c3cccc(C(=O)O)c3)o2)S1	–
545	43	O=C1NC(=O)/C(=C/c2ccc(-c3cc(Cl)ccc3O)o2)S1	pKa [4]: 8.9
455	37	O=C1NC(=O)/C(=C/c2ccc(-c3cc(F)ccc3O)o2)S1	pKa [4]: 9.1; IC50 (RAW264.7): 1710 nM
330	30	O=C1NC(=O)/C(=C/c2ccc(-c3ccccc3O)o2)S1	IC50 [5]: > 5000 nM; pKa [4]: 9.5; IC50 [6]: 20000 nM; IC50 (RAW264.7): 810 nM
1000	260	O=C1NC(=O)/C(=C/c2ccc(-c3ccc(O)cc3F)o2)S1	–
630	950	O=C1NC(=O)/C(=C/c2ccc(-c3cccnc3)o2)S1	–
190	20	O=C1NC(=O)/C(=C/c2ccc(-c3ccc(O)cc3O)o2)S1	pKa [4]: 8.7; IC50 (RAW264.7): 3490 nM
1800	290	O=C1NC(=O)/C(=C/c2ccc(-c3cccc(O)c3)o2)S1	–
100	20	O=C1NC(=O)/C(=C/c2ccc(-c3cc(O)ccc3O)o2)S1	–
20000	20000	O=C1NC(=O)/C(=C/c2ccc(-c3ccc4c(c3)OCO4)o2)S1	–
–	13500	COC(=O)c1cccc(-c2ccc(/C=C3\SC(=O)NC3=O)o2)c1	–
–	20000	O=C1NC(=O)/C(=C/c2ccc(-c3ccccc3Cl)o2)S1	–
500	39	Cc1ccc(O)c(-c2ccc(/C=C3\SC(=O)NC3=O)o2)c1	pKa [4]: 9.7; IC50 (RAW264.7): 1060 nM
–	1200	O=C1NC(=O)/C(=C/c2ccc(-c3ccccc3F)o2)S1	–
3600	380	O=C1NC(=O)/C(=C/c2ccc(-c3ccc(O)cc3)o2)S1	–
185	110	O=C1NC(=O)/C(=C/c2ccc(-c3ccccn3)o2)S1	IC50 (RAW264.7): 3650 nM
–	840	O=C1NC(=O)/C(=C/c2ccc(-c3ccoc3)o2)S1	–
–	2600	COc1cccc(-c2ccc(/C=C3\SC(=O)NC3=O)o2)c1	–

Second part, the compound before the results:

SMILES	IC50 [1] [nM]	IC50 [2] [nM]	other results
O=C1NC(=S)S/C1=C\c1ccc(-c2cccc(C(=O)O)c2)o1	> 20000	920	–
O=C1NC(=O)/C(=C/c2ccc(-c3ccccc3C(=O)O)o2)S1	–	–	inhibition [3]: 4%
O=C1NC(=O)/C(=C/c2ccc(-c3ccc(F)cc3F)o2)S1	–	3800	–
O=C(O)Cc1cccc(-c2ccc(/C=C3\SC(=O)NC3=O)o2)c1	–	–	inhibition [3]: 15%
CC(=O)Nc1ccccc1-c1ccc(/C=C2\SC(=O)NC2=O)o1	–	–	inhibition [3]: 24%
COc1cc(F)ccc1-c1ccc(/C=C2\SC(=O)NC2=O)o1	–	–	inhibition [3]: 11%
O=C1NC(=O)/C(=C/c2ccc(-c3ccccc3O)s2)S1	–	–	inhibition [3]: 27%
Nc1ccc([N+](=O)[O-])cc1-c1ccc(/C=C2\SC(=O)NC2=O)o1	–	–	inhibition [3]: 18%
O=C1NC(=S)S/C1=C\c1ccc(-c2ccc([N+](=O)[O-])cc2Br)o1	–	3600	–
O=C1NC(=O)/C(=C/c2ccc(-c3cccc([N+](=O)[O-])c3)o2)S1	–	–	inhibition [3]: 24%
N#Cc1ccc(O)c(-c2ccc(/C=C3\SC(=O)NC3=O)o2)c1	220	40	pKa [4]: 7.3
O=C(O)Cc1ccccc1-c1ccc(/C=C2\SC(=O)NC2=O)o1	–	–	inhibition [3]: 12%
O=C1NC(=O)/C(=C/c2ccc(-c3cccc4cccnc34)o2)S1	–	–	inhibition [3]: 17%
COC(=O)c1ccccc1-c1ccc(/C=C2\SC(=O)NC2=O)o1	–	–	inhibition [3]: 2%
O=C1NC(=O)/C(=C/c2ccc(-c3cccc([N+](=O)[O-])c3O)o2)S1	1250	80	–
O=C1NC(=O)/C(=C/c2ccc(-c3ccc([N+](=O)[O-])o3)o2)S1	–	20000	–
O=C1NC(=O)/C(=C/c2ccc(-c3cc(OC(F)(F)F)ccc3O)o2)S1	600	56	pKa [4]: 8.7; IC50 (RAW264.7): 880 nM
COc1ccccc1-c1ccc(/C=C2\SC(=O)NC2=O)o1	–	–	inhibition [3]: 44%
O=c1cc(N2CCOCC2)oc2c(-c3ccccc3)cccc12 [LY-294002]	–	–	IC50 (THP-1 [7]): 1010 nM; IC50 [5]: 1330 nM; IC50 (THP-1 [8]): 1650 nM; IC50 (RAW264.7): 10000 nM; IC50 (THP-1 [9]): 37000 nM; Activity (Mast cell): Active
O=C1NC(=O)/C(=C/c2ccc(-c3cc(F)cc(F)c3O)s2)S1	340	29	IC50 (RAW264.7): 1390 nM
O=C1NC(=O)/C(=C/c2ccc(-c3cc(C(=O)O)ccc3O)o2)S1	1350	530	pKa [4]: 8.6
O=C1NC(=S)S/C1=C\c1ccc(-c2cc([N+](=O)[O-])ccc2O)o1	600	200	–
O=C1NC(=O)/C(=C/c2ccc(-c3ccc(F)cc3O)s2)S1	–	–	inhibition [3]: 4%
COC(=O)c1ccc(-c2ccc(/C=C3\SC(=O)NC3=O)o2)c(O)c1	210	29	pKa [4]: 8.7; IC50 (RAW264.7): 720 nM
